Assay results taken from PubChem BioAssay.
Activity calls are given as the source filed them.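 The calls were made as follows, unless noted: active = NADPH fluorescence slope more negative than the mean of all samples by about 3 SD, 99.7% confidence; inactive = the rest.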

Key:
[1] = inhibitors of TNFa-induced NFkB p65 translocation, primary screen, imaging, HUVEC, MLSMR starter and 10KST1 sets (AID 438;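 active = inhibition above 20% together with a positive visual image hit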;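 also: compound added about 3h40 before a 20 min TNFalpha stimulation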;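 as to inhibition: signal is the nuclear over cytoplasmic p65 intensity ratio per well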); conditions: HUVEC TNFa-induced p65 nuclear translocation; cell count: measured here: nuclei count (cytotoxicity indicator), at 2.08 µM; inhibition: at 2 µM, stronger effect = higher value, 0% TNFa-plus-vehicle, 100% no-TNFa wells
[2] = endothelial E-selectin expression blockers – imaging, HUVEC, immunofluorescence, MLSMR starter and 10KST1 sets, primary screen (AID 487;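 active = visually confirmed hit in the image check and inhibition above 20%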;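 as to inhibition: signal is fraction of cell area covered by stained E-selectin grains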;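 as to nuclei count: 100% = median nuclei count of all wells on the same plate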); conditions: HUVEC TNFalpha-induced E-selectin immunofluorescence imaging, at 2 µM; inhibition: stronger effect = higher value; nuclei count: measured here: cell number, toxicity
[3] = Primary imaging screen for DUSP6 inhibitors that restore phospho-Erk in transfected HeLa cells, chemical complementation (AID 609;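 active = compounds giving at least 50% inhibition in the cell-based MKP-3 phosphatase rescue imaging test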;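 as to inhibition: phospho-Erk level distribution per well compared with pooled transfected vehicle control wells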); conditions: HeLa MKP-3 transfected, phospho-Erk imaging KS statistic, at 10 µM, cells stimulated with TPA for 15 min
[4] = biological target: Dual specificity protein phosphatase 6 (Homo sapiens) (UniProt Q16828); experiment: as above; conditions: HeLa MKP-3 transfected, phospho-Erk imaging KS statistic; at 10 µM; stronger effect = higher value; cells stimulated with TPA for 15 min
[5] = biological target: Voltage-gated potassium channel subunit beta-2 (Rattus norvegicus) (UniProt P62483); experiment: inhibitors of rat Kvbeta2 reductase activity – biochemical, NADPH fluorescence, primary screen (AID 622;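 active = fluorescence slope higher than the sample average by over 3 SD, cut at about -0.22 in these data, passing the limit was not always enough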;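 also: slope of raw intensity against log time taken from 70 to 1610 s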); conditions: recombinant KvBeta, 4-cyanobenzaldehyde reduction, at 10 µM, stronger effect = higher value
[6] = biological target: Voltage-gated potassium channel subunit beta-2 (Rattus norvegicus) (UniProt P62483); experiment: enhancers of rat Kvbeta2 NADPH turnover – biochemical, NADPH fluorescence, primary screen (AID 623); conditions: Recombinant KvBeta, NADPH fluorescence decrease slope, 10 min; at 10 µM; stronger effect = lower value;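 also: fluorescence intensity change per second fitted from 20 to 320 s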
[7] = biological target: Muscarinic acetylcholine receptor M4 (Homo sapiens) (UniProt P08173); experiment: M4-linked GIRK flux change, two-sided – cell-based, HEK293 M4/GIRK, thallium flux, BTC-AM, M4 allosteric agonist project, primary screen (AID 625;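 active = fluorescence slope after compound addition differing from the mean of all tested samples at 99.7% confidence, mostly higher but some lower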;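 also: thallium influx through GIRK channels coupled to M4 in HEK293 cells with BTC-AM dye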); conditions: at 10 µM, actives lie on both sides
How it was run: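 assay system = HEK293 cells with M4 receptor and GIRK channels | medium = pH 7.3 thallium assay buffer | doses = 10 µM final, single point | timing = cells overnight at 37 °C, BTC-AM loading 1 h, reads 2 min total | signal = BTC-AM fluorescence, 1 Hz kinetic reads | read-out = post-addition slope, 15–24 s, of baseline-normalized fluorescence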

[8] = inhibitors of larval lipid processing in zebrafish, primary screen, whole organism, PED6 fluorescence, gall bladder and intestine (AID 686;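 active = a full or partial loss of lipid-probe fluorescence in the fish gall bladder, intestine or both, judged by eye; inactive = no fluorescence loss, or compound toxic to the fish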;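 also: larvae 5 to 7 days old with five fish per well; signal comes from phospholipase A2 cleavage of quenched PED6 carried via bile; overnight exposure to compound and PED6 before scoring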); conditions: Zebrafish larvae PED6 lipid processing, fluorescence scoring; screened at 20 µM (by protocol)
How it was run: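 Also added: quenched phospholipase substrate PED6, 100 nM final, ingested by larvae; System: zebrafish larvae, 5-7 d; Quantity: 5 larvae per well; Compound: 20 µM single dose; Schedule: overnight compound and PED6 incubation; Read-out: visual per-well fluorescence inhibition score; Measured by: By-eye fluorescence microscopy; Medium: E3.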

[9] = loss of swimming-algae plug formation – whole organism, Chlamydomonas reinhardtii, WT vs cilia-less mutant, absorbance, 96-well, primary screen (AID 463189;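 active = inhibition at or above 50% relative to wild type and mutant plate controls; inactive = inhibition below 50%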;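 also: 0% = wild type cc124 cells in DMSO and 100% = ciliumless bld1 mutant cells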); conditions: Chlamydomonas reinhardtii gravitaxis, OD600 absorbance, 2 days; at 10 µM; stronger effect = higher value
[10] = measured here: cell density z-score
[11] = measured here: nuclear c-Myc green intensity z-score
[12] = measured here: nuclear pErk red intensity z-score, stronger effect = higher value

Dual specificity protein phosphatase 6 (Homo sapiens), sequence (Q16828 whole entry, looked up): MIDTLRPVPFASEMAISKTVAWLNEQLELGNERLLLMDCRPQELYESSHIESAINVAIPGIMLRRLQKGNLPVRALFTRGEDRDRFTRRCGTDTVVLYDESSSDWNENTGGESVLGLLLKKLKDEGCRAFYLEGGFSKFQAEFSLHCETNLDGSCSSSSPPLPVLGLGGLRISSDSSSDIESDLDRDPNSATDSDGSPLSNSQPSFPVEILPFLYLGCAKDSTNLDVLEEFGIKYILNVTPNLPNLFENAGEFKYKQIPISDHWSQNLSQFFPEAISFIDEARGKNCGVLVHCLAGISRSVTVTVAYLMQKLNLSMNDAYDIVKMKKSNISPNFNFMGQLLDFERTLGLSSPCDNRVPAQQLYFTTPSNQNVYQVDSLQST
Voltage-gated potassium channel subunit beta-2 (Rattus norvegicus), sequence (P62483 whole entry, looked up): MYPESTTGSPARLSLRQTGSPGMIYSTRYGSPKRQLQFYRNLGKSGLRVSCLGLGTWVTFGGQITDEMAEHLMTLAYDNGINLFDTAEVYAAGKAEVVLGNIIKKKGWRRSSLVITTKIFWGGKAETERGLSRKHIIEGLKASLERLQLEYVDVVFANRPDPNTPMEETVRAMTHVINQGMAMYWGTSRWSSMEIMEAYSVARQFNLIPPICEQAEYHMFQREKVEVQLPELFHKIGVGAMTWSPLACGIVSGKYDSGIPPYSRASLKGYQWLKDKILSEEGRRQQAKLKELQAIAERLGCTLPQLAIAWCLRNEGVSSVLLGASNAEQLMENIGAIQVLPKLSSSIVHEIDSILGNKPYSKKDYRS
Muscarinic acetylcholine receptor M4 (Homo sapiens), sequence (P08173 whole entry, looked up): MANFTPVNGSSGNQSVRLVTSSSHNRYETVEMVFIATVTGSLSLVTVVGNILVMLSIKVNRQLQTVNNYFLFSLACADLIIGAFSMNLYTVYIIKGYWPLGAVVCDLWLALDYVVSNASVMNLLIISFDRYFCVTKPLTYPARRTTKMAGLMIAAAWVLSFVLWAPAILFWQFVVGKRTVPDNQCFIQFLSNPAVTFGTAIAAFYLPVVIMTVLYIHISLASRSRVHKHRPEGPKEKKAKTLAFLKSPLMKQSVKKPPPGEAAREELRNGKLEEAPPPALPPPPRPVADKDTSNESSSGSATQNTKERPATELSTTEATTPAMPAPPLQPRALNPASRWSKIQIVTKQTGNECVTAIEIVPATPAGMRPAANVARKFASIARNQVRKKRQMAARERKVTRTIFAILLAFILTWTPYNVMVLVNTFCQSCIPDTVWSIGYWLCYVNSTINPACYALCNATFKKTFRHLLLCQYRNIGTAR

| SMILES | cell count [1] | inhibition [1] | inhibition [2] | nuclei count [2] [%] | z-score [3, 10] | z-score [3, 11] | z-score [3, 12] | inhibition [4] | fluorescence slope [5] | NADPH fluorescence slope [6] | fluorescence slope [7] | outcome [8] | inhibition [9] |
| --- | --- | --- | --- | --- | --- | --- | --- | --- | --- | --- | --- | --- | --- |
| Cc1ccc(C(=O)NCCCNCCCNC(=O)c2ccc(C)nc2)cn1 | 393 | -2.8% (inactive) | -153% (inactive) | 151 | 0.349 | -0.364 | -0.725 | 3.56% (inactive) | -0.471 (inactive) | -8.7e-05 (inactive) | 0.00476 (inactive) | inactive | 0.875% (inactive) |
| COc1nnnc2c1sc1nc(N3CCOCC3)c3c(c12)CC(C)(C)OC3 | 590 | -3.9% (inactive) | -92.2% (inactive) | 154 | 0.493 | 0.116 | -0.785 | -13.3% (inactive) | -0.482 (inactive) | -0.000107 (inactive) | 0.00514 (inactive) | inactive | -3.82% (inactive) |
| O=C1C=C(N2CCN(C3=CC(=O)CCC3)CC2)CCC1 | 493 | -0.4% (inactive) | 4.1% (inactive) | 100 | -1.82 | 2.6 | 0.89 | -0.233% (inactive) | -0.469 (inactive) | -6.9e-05 (inactive) | 0.00636 (inactive) | inactive | -18.9% (inactive) |
| CCOC(=O)Oc1ccc2c(c1)C(C)=CC(C)(C)N2C(=O)OCC | 618 | 2.2% (inactive) | -42% (inactive) | 115 | 1.01 | 0.72 | 0.465 | -13.3% (inactive) | -0.433 (inactive) | -4.7e-05 (inactive) | 0.00572 (inactive) | inactive | -7.72% (inactive) |
| CCC(=O)Nc1ccc(-c2nnc(SCC(=O)NCC3CCCO3)n2C)cc1 (stereo not given) | 656 | -4.5% (inactive) | 10.4% (inactive) | 160 | -0.113 | 1.6 | 0.412 | -2.09% (inactive) | -0.5 (inactive) | -5.7e-05 (inactive) | 0.0052 (inactive) | inactive | -4.35% (inactive) |
| Cc1cc(=O)oc(C)c1C(=O)NCC(C)C | 455 | -2.1% (inactive) | -11.5% (inactive) | 98.2 | -0.875 | 2.27 | -0.541 | 23.8% (inactive) | -0.432 (inactive) | -5.9e-06 (inactive) | 0.00519 (inactive) | inactive | -17.5% (inactive) |
| Cc1cc(C)n(CC2CC(=O)N(c3cc(Cl)cc(Cl)c3)C2=O)n1 (stereo not given) | 656 | 50.4% (active) | -80.7% (inactive) | 103 | -0.905 | 0.888 | -1.76 | -9.53% (inactive) | -0.548 (inactive) | -7.9e-05 (inactive) | 0.00628 (inactive) | inactive | 10.7% (inactive) |
| COc1ccc(C2NC(=O)NC(O)(C(F)(F)F)C2C(=O)c2ccc(F)cc2)cc1 (stereo not given) | 632 | 6.6% (inactive) | -68.3% (inactive) | 159 | -1.22 | 1.16 | 0.887 | -0.674% (inactive) | -0.479 (inactive) | -5.2e-05 (inactive) | 0.00666 (inactive) | inactive | -6.15% (inactive) |
| Cc1c(C)c2cc(Cl)c(O)c(CN3CCCC(C)C3)c2oc1=O (stereo not given) | 540 | -4.7% (inactive) | 45.7% (inactive) | 94.2 | 0.999 | 0.842 | -1.58 | 9.37% (inactive) | -0.0221 (inactive) | -5.4e-06 (inactive) | 0.00608 (inactive) | inactive | -7.68% (inactive) |
| COC(=O)CSc1nc(C)c(Oc2ccccc2)c(=O)[nH]1 | 726 | 7.2% (inactive) | -102% (inactive) | 162 | -1.93 | 2.21 | -0.257 | -2.09% (inactive) | -0.424 (inactive) | -5.8e-05 (inactive) | 0.00506 (inactive) | inactive | -8.15% (inactive) |
